# Tested on: A549
# Assay: Growth inhibition of human A549 cells after 48 hrs by MTT assay
# Type: functional, cell-based
# Settings: A549, 48 h
# Outline: (§1)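 Cells seeded at 8000/well, treated 24 h later in duplicate with a range of concentrations (DMSO stock 10 g/L diluted in fresh medium), 48 h at 37 °C, 5% CO2. MTT (5 mg/ml in PBS) added for 4 h, formazan dissolved in DMSO, absorbance read at 570 nm. IC50 is the concentration giving 50% survival.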
row,SMILES,IC50
1,COc1ccc2c(=O)c(/C=C/C(=O)NCc3ccc(C)cc3)coc2c1,> 100 µM
2,COc1ccc(CNC(=O)/C=C/c2coc3cc(OC)ccc3c2=O)cc1,22.5 µM
3,COc1ccc2c(=O)c(/C=C/C(=O)NCc3ccccc3F)coc2c1,> 100 µM
4,COc1ccc2c(=O)c(/C=C/C(=O)NCc3cccc(F)c3)coc2c1,26.9 µM
5,COc1ccc2c(=O)c(/C=C/C(=O)NCc3ccc(F)cc3)coc2c1,> 100 µM
6,COc1ccc2c(=O)c(/C=C/C(=O)NCc3ccc(F)cc3F)coc2c1,13.3 µM
7,COc1ccc2c(=O)c(/C=C/C(=O)Nc3ccccc3)coc2c1,51 µM
8,COc1ccc2c(=O)c(/C=C/C(=O)Nc3ccccc3C)coc2c1,23.4 µM

# Tested on: Hepatitis B virus
# Assay: Antiviral activity against HBV infected in human HepG2(2.2.15) cells assessed as inhibition of viral replication after 9 days by fluorescence PCR method
# Type: functional, organism-based
# Settings: HepG2 2.2.15, 216 h
# Outline: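 HepG2 2.2.15 cells given a range of compound concentrations for nine days; HBV DNA quantified by fluorescence PCR. IC50 taken as the concentration giving 50% inhibition of HBV DNA replication.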
row,SMILES,IC50
1,COc1ccc2c(=O)c(/C=C/C(=O)NCc3ccc(C)cc3)coc2c1,53.5 µM
2,COc1ccc(CNC(=O)/C=C/c2coc3cc(OC)ccc3c2=O)cc1,24.3 µM
3,COc1ccc2c(=O)c(/C=C/C(=O)NCc3ccccc3F)coc2c1,68.6 µM
4,COc1ccc2c(=O)c(/C=C/C(=O)NCc3cccc(F)c3)coc2c1,75.4 µM
5,COc1ccc2c(=O)c(/C=C/C(=O)NCc3ccc(F)cc3)coc2c1,11.2 µM
6,COc1ccc2c(=O)c(/C=C/C(=O)NCc3ccc(F)cc3F)coc2c1,37 µM
7,COc1ccc2c(=O)c(/C=C/C(=O)Nc3ccccc3)coc2c1,> 100 µM
8,COc1ccc2c(=O)c(/C=C/C(=O)Nc3ccccc3C)coc2c1,> 100 µM

# Tested on: not listed separately
# Assay: Selectivity index, ratio of CC50 for human HepG2(2.2.15) cells to IC50 for HBV infected in human HepG2(2.2.15) cells assessed as inhibition of viral replication
# Type: functional
# Settings: not given
# Outline: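 Selectivity index calculated as CC50 in HepG2 2.2.15 cells (MTT, 9-day exposure) divided by IC50 for HBV DNA reduction measured by fluorescence PCR after 9 days.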
row,SMILES,Ratio CC50/IC50
1,COc1ccc2c(=O)c(/C=C/C(=O)NCc3ccc(C)cc3)coc2c1,4.81
2,COc1ccc(CNC(=O)/C=C/c2coc3cc(OC)ccc3c2=O)cc1,1.77
3,COc1ccc2c(=O)c(/C=C/C(=O)NCc3ccccc3F)coc2c1,2.13
4,COc1ccc2c(=O)c(/C=C/C(=O)NCc3cccc(F)c3)coc2c1,6.3
5,COc1ccc2c(=O)c(/C=C/C(=O)NCc3ccc(F)cc3)coc2c1,11.84
6,COc1ccc2c(=O)c(/C=C/C(=O)NCc3ccc(F)cc3F)coc2c1,2.14

# Tested on: not listed separately
# Assay: Growth inhibition of human L02 cells after 48 hrs by MTT assay
# Type: functional, cell-based
# Settings: L02, 48 h
# Outline: as §1
row,SMILES,IC50
1,COc1ccc2c(=O)c(/C=C/C(=O)NCc3ccc(C)cc3)coc2c1,> 200 µM
2,COc1ccc(CNC(=O)/C=C/c2coc3cc(OC)ccc3c2=O)cc1,> 200 µM
3,COc1ccc2c(=O)c(/C=C/C(=O)NCc3ccccc3F)coc2c1,> 200 µM
4,COc1ccc2c(=O)c(/C=C/C(=O)NCc3cccc(F)c3)coc2c1,> 200 µM
5,COc1ccc2c(=O)c(/C=C/C(=O)NCc3ccc(F)cc3)coc2c1,> 200 µM
6,COc1ccc2c(=O)c(/C=C/C(=O)NCc3ccc(F)cc3F)coc2c1,> 200 µM
7,COc1ccc2c(=O)c(/C=C/C(=O)Nc3ccccc3)coc2c1,> 200 µM
8,COc1ccc2c(=O)c(/C=C/C(=O)Nc3ccccc3C)coc2c1,> 200 µM

# Tested on: not listed separately
# Assay: Cytotoxicity against human HepG2(2.2.15) cells compound treated for 48 hrs followed by incubation for 9 days by MTT assay
# Type: cell-based
# Settings: not given
# Outline: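 HepG2 2.2.15 cells kept 48 h in plates before adding compounds (DMSO stocks serially diluted in medium), then incubated at 37 °C for 9 days. Media-only wells as blank. MTT (5 g/L) added 4 h before lysis in 10% SDS/50% DMF, pH 7.2; OD at 570 nm gives percent cell death; CC50 derived.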
row,SMILES,CC50 at 48 h
1,COc1ccc2c(=O)c(/C=C/C(=O)NCc3ccc(C)cc3)coc2c1,257 µM
2,COc1ccc(CNC(=O)/C=C/c2coc3cc(OC)ccc3c2=O)cc1,43 µM
3,COc1ccc2c(=O)c(/C=C/C(=O)NCc3ccccc3F)coc2c1,146 µM
4,COc1ccc2c(=O)c(/C=C/C(=O)NCc3cccc(F)c3)coc2c1,475 µM
5,COc1ccc2c(=O)c(/C=C/C(=O)NCc3ccc(F)cc3)coc2c1,133 µM
6,COc1ccc2c(=O)c(/C=C/C(=O)NCc3ccc(F)cc3F)coc2c1,79.2 µM
7,COc1ccc2c(=O)c(/C=C/C(=O)Nc3ccccc3)coc2c1,523 µM
8,COc1ccc2c(=O)c(/C=C/C(=O)Nc3ccccc3C)coc2c1,59.7 µM

# Tested on: not listed separately
# Assay: Selectivity index, ratio of CC50 for human HepG2(2.2.15) cells to IC50 for HBV infected in human HepG2(2.2.15) cells assessed as inhibition of HBsAg production
# Type: functional
# Settings: not given
# Outline: (§2)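 Selectivity index calculated as CC50 in HepG2 2.2.15 cells (MTT, 9-day exposure) divided by IC50 for HBeAg or HBsAg reduction (ELISA of 9-day supernatants).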
row,SMILES,Ratio CC50/IC50
1,COc1ccc2c(=O)c(/C=C/C(=O)NCc3ccc(C)cc3)coc2c1,3.11
2,COc1ccc(CNC(=O)/C=C/c2coc3cc(OC)ccc3c2=O)cc1,3.08
3,COc1ccc2c(=O)c(/C=C/C(=O)NCc3ccccc3F)coc2c1,2.8
4,COc1ccc2c(=O)c(/C=C/C(=O)NCc3cccc(F)c3)coc2c1,5.67
5,COc1ccc2c(=O)c(/C=C/C(=O)NCc3ccc(F)cc3)coc2c1,2.26
6,COc1ccc2c(=O)c(/C=C/C(=O)NCc3ccc(F)cc3F)coc2c1,5.55
7,COc1ccc2c(=O)c(/C=C/C(=O)Nc3ccccc3)coc2c1,32.7
8,COc1ccc2c(=O)c(/C=C/C(=O)Nc3ccccc3C)coc2c1,4

# Tested on: not listed separately
# Assay: Growth inhibition of human QGY7701 cells after 48 hrs by MTT assay
# Type: functional
# Settings: QGY7701, 48 h
# Outline: as §1
row,SMILES,IC50
1,COc1ccc2c(=O)c(/C=C/C(=O)NCc3ccc(C)cc3)coc2c1,10.2 µM
2,COc1ccc(CNC(=O)/C=C/c2coc3cc(OC)ccc3c2=O)cc1,15.7 µM
3,COc1ccc2c(=O)c(/C=C/C(=O)NCc3ccccc3F)coc2c1,34 µM
4,COc1ccc2c(=O)c(/C=C/C(=O)NCc3cccc(F)c3)coc2c1,28.6 µM
5,COc1ccc2c(=O)c(/C=C/C(=O)NCc3ccc(F)cc3)coc2c1,7.96 µM
6,COc1ccc2c(=O)c(/C=C/C(=O)NCc3ccc(F)cc3F)coc2c1,> 100 µM
7,COc1ccc2c(=O)c(/C=C/C(=O)Nc3ccccc3)coc2c1,14 µM
8,COc1ccc2c(=O)c(/C=C/C(=O)Nc3ccccc3C)coc2c1,22.4 µM

# Tested on: Hepatitis B virus
# Assay: Antiviral activity against HBV infected in human HepG2(2.2.15) cells assessed as inhibition of HBsAg production after 9 days by ELISA
# Type: functional, organism-based
# Settings: HepG2 2.2.15, 216 h
# Outline: (§3)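 HepG2 2.2.15 cells (HBV-producing) given a range of compound concentrations for nine days; culture supernatants collected and HBsAg or HBeAg levels measured by ELISA. IC50 taken as the concentration giving 50% inhibition of antigen level.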
row,SMILES,IC50
1,COc1ccc2c(=O)c(/C=C/C(=O)NCc3ccc(C)cc3)coc2c1,82.6 µM
2,COc1ccc(CNC(=O)/C=C/c2coc3cc(OC)ccc3c2=O)cc1,14 µM
3,COc1ccc2c(=O)c(/C=C/C(=O)NCc3ccccc3F)coc2c1,52.1 µM
4,COc1ccc2c(=O)c(/C=C/C(=O)NCc3cccc(F)c3)coc2c1,83.8 µM
5,COc1ccc2c(=O)c(/C=C/C(=O)NCc3ccc(F)cc3)coc2c1,58.8 µM
6,COc1ccc2c(=O)c(/C=C/C(=O)NCc3ccc(F)cc3F)coc2c1,14.3 µM
7,COc1ccc2c(=O)c(/C=C/C(=O)Nc3ccccc3)coc2c1,16 µM
8,COc1ccc2c(=O)c(/C=C/C(=O)Nc3ccccc3C)coc2c1,14.9 µM

# Tested on: HeLa
# Assay: Growth inhibition of human HeLa cells after 48 hrs by MTT assay
# Type: functional, cell-based
# Settings: not given
# Outline: as §1
row,SMILES,IC50
1,COc1ccc2c(=O)c(/C=C/C(=O)NCc3ccc(C)cc3)coc2c1,> 100 µM
2,COc1ccc(CNC(=O)/C=C/c2coc3cc(OC)ccc3c2=O)cc1,> 100 µM
3,COc1ccc2c(=O)c(/C=C/C(=O)NCc3ccccc3F)coc2c1,> 100 µM
4,COc1ccc2c(=O)c(/C=C/C(=O)NCc3cccc(F)c3)coc2c1,17.6 µM
5,COc1ccc2c(=O)c(/C=C/C(=O)NCc3ccc(F)cc3)coc2c1,> 100 µM
6,COc1ccc2c(=O)c(/C=C/C(=O)NCc3ccc(F)cc3F)coc2c1,> 100 µM
7,COc1ccc2c(=O)c(/C=C/C(=O)Nc3ccccc3)coc2c1,> 100 µM
8,COc1ccc2c(=O)c(/C=C/C(=O)Nc3ccccc3C)coc2c1,7.27 µM

# Tested on: Hepatitis B virus
# Assay: Antiviral activity against HBV infected in human HepG2(2.2.15) cells assessed as inhibition of HBeAg production after 9 days by ELISA
# Type: functional, organism-based
# Settings: HepG2 2.2.15, 216 h
# Outline: as §3
row,SMILES,IC50
1,COc1ccc2c(=O)c(/C=C/C(=O)NCc3ccc(C)cc3)coc2c1,> 100 µM
2,COc1ccc(CNC(=O)/C=C/c2coc3cc(OC)ccc3c2=O)cc1,14.4 µM
3,COc1ccc2c(=O)c(/C=C/C(=O)NCc3ccccc3F)coc2c1,> 100 µM
4,COc1ccc2c(=O)c(/C=C/C(=O)NCc3cccc(F)c3)coc2c1,> 100 µM
5,COc1ccc2c(=O)c(/C=C/C(=O)NCc3ccc(F)cc3)coc2c1,> 100 µM
6,COc1ccc2c(=O)c(/C=C/C(=O)NCc3ccc(F)cc3F)coc2c1,14.8 µM
7,COc1ccc2c(=O)c(/C=C/C(=O)Nc3ccccc3)coc2c1,16.9 µM
8,COc1ccc2c(=O)c(/C=C/C(=O)Nc3ccccc3C)coc2c1,15.8 µM

# Tested on: not listed separately
# Assay: Selectivity index, ratio of CC50 for human HepG2(2.2.15) cells to IC50 for HBV infected in human HepG2(2.2.15) cells assessed as inhibition of HBeAg production
# Type: functional
# Settings: not given
# Outline: as §2
row,SMILES,Ratio CC50/IC50
1,COc1ccc(CNC(=O)/C=C/c2coc3cc(OC)ccc3c2=O)cc1,2.98
2,COc1ccc2c(=O)c(/C=C/C(=O)NCc3ccc(F)cc3F)coc2c1,5.35
3,COc1ccc2c(=O)c(/C=C/C(=O)Nc3ccccc3)coc2c1,30.85
4,COc1ccc2c(=O)c(/C=C/C(=O)Nc3ccccc3C)coc2c1,3.77

# Tested on: Huh-7
# Assay: Growth inhibition of human HuH7 cells after 48 hrs by MTT assay
# Type: functional, cell-based
# Settings: Huh-7, 48 h
# Outline: as §1
row,SMILES,IC50
1,COc1ccc2c(=O)c(/C=C/C(=O)NCc3ccc(C)cc3)coc2c1,14.3 µM
2,COc1ccc(CNC(=O)/C=C/c2coc3cc(OC)ccc3c2=O)cc1,7.57 µM
3,COc1ccc2c(=O)c(/C=C/C(=O)NCc3ccccc3F)coc2c1,8.45 µM
4,COc1ccc2c(=O)c(/C=C/C(=O)NCc3cccc(F)c3)coc2c1,10.1 µM
5,COc1ccc2c(=O)c(/C=C/C(=O)NCc3ccc(F)cc3)coc2c1,20.9 µM
6,COc1ccc2c(=O)c(/C=C/C(=O)NCc3ccc(F)cc3F)coc2c1,> 100 µM
7,COc1ccc2c(=O)c(/C=C/C(=O)Nc3ccccc3)coc2c1,9.05 µM
8,COc1ccc2c(=O)c(/C=C/C(=O)Nc3ccccc3C)coc2c1,26.9 µM

# — ChEMBL document CHEMBL2331205, “Anti-hepatitis B virus and anti-cancer activities of novel isoflavone analogs” (Eur J Med Chem, 2013)
